In ChEMBL document CHEMBL1147862, “Studies on synthesis and pharmacological activities of 3,6-disubstituted-1,2,4-triazolo[3,4-b]-1,3,4-thiadiazoles and their dihydro analogues” (2007):

Experiments:
Assay type in all cases: functional
Candida albicans [1] = assay: Antifungal activity against Candida albicans at 30 ug/ml by paper disc method; settings: read-out: IZ
Staphylococcus aureus [2] = assay: Antibacterial activity against Staphylococcus aureus at 20 ug/ml by agar plate diffusion technique; settings: read-out: IZ
Aspergillus niger [3] = assay: Antifungal activity against Aspergillus niger at 30 ug/ml by paper disc method; settings: read-out: IZ
Rattus norvegicus [4] = assay: Antiinflammatory activity in Wistar Albino rat assessed as inhibition of carrageenan-induced paw oedema at 20 mg/kg after 4 hrs relative to control
In short: (§1)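 Wistar albino rats, 150–200 g, six per group, dosed orally with a 20 mg/kg suspension; control gets 0.1 ml 1% gum acacia. After 30 min, 0.1 ml 1% carrageenan in saline is injected subplantar into the right hind paw. Paw volume is read by plethysmograph at 0–4 h. Inhibition = 100(1 − Vtest/Vcontrol) on mean volume increase.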

Pseudomonas aeruginosa [5] = assay: Antibacterial activity against Pseudomonas aeruginosa at 30 ug/ml by agar plate diffusion technique; settings: read-out: IZ
Escherichia coli [6] = assay: Antibacterial activity against Escherichia coli at 10 ug/ml by agar plate diffusion technique; settings: read-out: IZ
Mus musculus [7] = assay: Analgesic activity in Swiss mouse assessed as increase in reaction time at 20 mg/kg, po after 60 mins by Eddy's hot plate technique
In short: (§2)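 Swiss mice of either sex, 25–35 g, placed one at a time on a hot plate held at 55 °C. End point is paw licking or jumping, whichever comes first, with a 15 s cut-off to avoid paw injury. Reaction time is recorded and reported as percent increase in reaction time.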

Aspergillus niger [8] = assay: Antifungal activity against Aspergillus niger at 10 ug/ml by paper disc method; settings: read-out: IZ
Escherichia coli [9] = assay: Antibacterial activity against Escherichia coli at 30 ug/ml by agar plate diffusion technique; settings: read-out: IZ
Rattus norvegicus [10] = assay: Antiinflammatory activity in Wistar Albino rat assessed as inhibition of carrageenan-induced paw oedema at 20 mg/kg after 2 hrs relative to control; in short: as §1
Mus musculus [11] = assay: Analgesic activity in Swiss mouse assessed as increase in reaction time at 20 mg/kg, po after 90 mins by Eddy's hot plate technique; in short: as §2
Candida albicans [12] = assay: Antifungal activity against Candida albicans at 20 ug/ml by paper disc method; settings: read-out: IZ
Staphylococcus aureus [13] = assay: Antibacterial activity against Staphylococcus aureus at 30 ug/ml by agar plate diffusion technique; settings: read-out: IZ
Pseudomonas aeruginosa [14] = assay: Antibacterial activity against Pseudomonas aeruginosa at 20 ug/ml by agar plate diffusion technique; settings: read-out: IZ
Bacillus subtilis [15] = assay: Antibacterial activity against Bacillus subtilis at 20 ug/ml by agar plate diffusion technique; settings: read-out: IZ
Rattus norvegicus [16] = assay: Antiinflammatory activity in Wistar Albino rat assessed as inhibition of carrageenan-induced paw oedema at 20 mg/kg after 1 hr relative to control; in short: as §1
Bacillus subtilis [17] = assay: Antibacterial activity against Bacillus subtilis at 10 ug/ml by agar plate diffusion technique; settings: read-out: IZ
Pseudomonas aeruginosa [18] = assay: Antibacterial activity against Pseudomonas aeruginosa at 10 ug/ml by agar plate diffusion technique; settings: read-out: IZ
Bacillus subtilis [19] = assay: Antibacterial activity against Bacillus subtilis at 30 ug/ml by agar plate diffusion technique; settings: read-out: IZ
Staphylococcus aureus [20] = assay: Antibacterial activity against Staphylococcus aureus at 10 ug/ml by agar plate diffusion technique; settings: read-out: IZ
Candida albicans [21] = assay: Antifungal activity against Candida albicans at 10 ug/ml by paper disc method; settings: read-out: IZ
Aspergillus niger [22] = assay: Antifungal activity against Aspergillus niger at 20 ug/ml by paper disc method; settings: read-out: IZ
Mus musculus [23] = assay: Analgesic activity in Swiss mouse assessed as increase in reaction time at 20 mg/kg, po after 30 mins by Eddy's hot plate technique; in short: as §2
Escherichia coli [24] = assay: Antibacterial activity against Escherichia coli at 20 ug/ml by agar plate diffusion technique; settings: read-out: IZ
Rattus norvegicus [25] = assay: Antiinflammatory activity in Wistar Albino rat assessed as inhibition of carrageenan-induced paw oedema at 20 mg/kg after 3 hrs relative to control; in short: as §1

Structure (SMILES)	zone of inhibition at 30 µg/mL (Candida albicans [1]) [mm]	zone of inhibition at 20 µg/mL (Staphylococcus aureus [2]) [mm]	zone of inhibition at 30 µg/mL (Aspergillus niger [3]) [mm]	inhibition in vivo at 20 mg/kg (Rattus norvegicus [4]) [%]	zone of inhibition at 30 µg/mL (Pseudomonas aeruginosa [5]) [mm]	zone of inhibition at 10 µg/mL (Escherichia coli [6]) [mm]	Activity (Mus musculus [7]) [%]	zone of inhibition at 10 µg/mL (Aspergillus niger [8]) [mm]	zone of inhibition at 30 µg/mL (Escherichia coli [9]) [mm]	inhibition in vivo at 20 mg/kg (Rattus norvegicus [10]) [%]	Activity (Mus musculus [11]) [%]	zone of inhibition at 20 µg/mL (Candida albicans [12]) [mm]	zone of inhibition at 30 µg/mL (Staphylococcus aureus [13]) [mm]	zone of inhibition at 20 µg/mL (Pseudomonas aeruginosa [14]) [mm]	zone of inhibition at 20 µg/mL (Bacillus subtilis [15]) [mm]	inhibition in vivo at 20 mg/kg (Rattus norvegicus [16]) [%]	zone of inhibition at 10 µg/mL (Bacillus subtilis [17]) [mm]	zone of inhibition at 10 µg/mL (Pseudomonas aeruginosa [18]) [mm]	zone of inhibition at 30 µg/mL (Bacillus subtilis [19]) [mm]	zone of inhibition at 10 µg/mL (Staphylococcus aureus [20]) [mm]	also measured
COc1ccc(Cl)c(-c2nnc3sc(-c4cc(-c5ccccc5)nc5ccccc45)nn23)c1	18.8	10.1	17.6	24.5	15.5	6.86	15.68	6.04	16.5	17.2	26.85	12.8	16.4	11.4	11.2	11.6	6.82	6.72	16.2	5.82	zone of inhibition at 10 µg/mL (Candida albicans [21]): 5.64 mm; zone of inhibition at 20 µg/mL (Aspergillus niger [22]): 11.6 mm; Activity (Mus musculus [23]): 5.34%; zone of inhibition at 20 µg/mL (Escherichia coli [24]): 11.7 mm; inhibition in vivo at 20 mg/kg (Rattus norvegicus [25]): 20.1%
COc1ccc(Cl)c(-c2nnc3sc(Cc4c[nH]c5ccc(OC)cc45)nn23)c1	11.2	8.52	12.2	33.9	12.8	5.1	23.76	5.38	13.2	14.4	31.48	9.2	13.7	9.18	8.79	6.1	4.76	4.83	13.2	4.58	zone of inhibition at 10 µg/mL (Candida albicans [21]): 5.44 mm; zone of inhibition at 20 µg/mL (Aspergillus niger [22]): 10.1 mm; Activity (Mus musculus [23]): 13.69%; zone of inhibition at 20 µg/mL (Escherichia coli [24]): 8.39 mm; inhibition in vivo at 20 mg/kg (Rattus norvegicus [25]): 21.4%
COc1ccc(Cc2nnc3sc(-c4cc(-c5ccccc5)nc5ccccc45)nn23)cc1OC	17.9	10.3	16.7	22.2	16	6.08	17.26	6.14	16.9	18.7	25.11	11.4	16.7	10.8	10.2	12.3	5.76	5.92	15.9	5.12	zone of inhibition at 10 µg/mL (Candida albicans [21]): 5.82 mm; zone of inhibition at 20 µg/mL (Aspergillus niger [22]): 11.5 mm; Activity (Mus musculus [23]): 5.36%; zone of inhibition at 20 µg/mL (Escherichia coli [24]): 11.3 mm; inhibition in vivo at 20 mg/kg (Rattus norvegicus [25]): 20.2%
COc1ccc(Cc2nnc3n2NC(c2ccc([N+](=O)[O-])o2)S3)cc1OC (stereo not given)	14.8	8.37	14.3	23.7	13.1	5.16	10.3	5.21	15	17.6	22.66	10.9	14	7.88	8.49	14.5	4.92	4.42	13.5	5.1	zone of inhibition at 10 µg/mL (Candida albicans [21]): 5.43 mm; zone of inhibition at 20 µg/mL (Aspergillus niger [22]): 9.64 mm; Activity (Mus musculus [23]): 2.83%; zone of inhibition at 20 µg/mL (Escherichia coli [24]): 10 mm; inhibition in vivo at 20 mg/kg (Rattus norvegicus [25]): 21.4%
